Hits are enriched below; roughly 2.9% of the tested compounds scored in any of these assays.
CRFR2-BP antag – antagonists of CRF-binding protein/CRF-R2 receptor complex | HEK293 CRF-R2/CRF-BP, CRF-induced calcium fluorescence | inhibition, % at 11.8 µM | 0.59% of 350,000 active | AID 588475;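 active means inhibition of the ligand-induced calcium signal above about 50% at the single tested concentration, limit read from the data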
KLK7 zymogen act – activates the human kallikrein-7 zymogen; AID 652039; purified proKLK7, EDANS-DABCYL substrate fluorescence; 100% is mature enzyme control, 0% vehicle; 0.9% of 370,000 active; activation, % at 7 µM;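 active means activation above the mean of all tested compounds plus 3 SD, computed per campaign excluding outliers beyond control limits, cut at about 13% in these data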
CRFR2-BP ag – agonists of human CRF-binding protein/CRF-R2 receptor complex; HEK293 CRF-R2/CRF-BP, calcium dye fluorescence (FLIPR); percent of saturating CRF peptide response; activation, % at 13.2 µM; 0.46% of 350,000 active; AID 588473;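 active means activation of at least 50%, plus an integration ratio under a set limit after plate pattern correction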
DDE Tn6 FP inh – DD(E)-Tn6 binding inhibition, primary FP screen. P02675. Fibrin DD(E) TRITC-Tn6 fluorescence polarization displacement. inhibition, % at 8.3 µM. 0.21% of 370,000 active;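 active means inhibition above a per-campaign cutoff: mean of compounds within control limits plus 3 SD, cut at about 15% in these data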
DDE Tn7 FP inh – disrupts Tn7 cyclic peptide binding to fibrin D-Dimer-E complex. AID 720508. inhibition, % at 8.3 µM. FP displacement of FITC-Tn7 peptide from fibrin DD(E); 0% = median of compound wells per plate. 0.13% of 370,000 active. P02675;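 active means inhibition above the mean of compounds falling within the control limits plus 3 SD of them, cut at about 14% in these data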
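System: human fibrin DD(E); quantity: Fibrin-DD(E) at 2 µM final; also added: fluorescent Tn7 probe at 0.1 µM; compound dosing: single nominal test concentration of 8.3 µM per compound; schedule: 10 min preincubation, 3 h with tracer, room temperature; detection: fluorescence polarization of the labelled Tn7 tracer; repeats: one replicate per compound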
CendR NRP1 mod – NRP-1/CendR interaction modulation. FAM-RPARPAR peptide binding to NRP-1, fluorescence polarization. O14786. 0.85% of 360,000 active. inhibition, % at 25 µM;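 active means inhibition or corrected inhibition above about 18%, plus a signal ratio from 0.5 to 1.5, limit read from the data, passing the limit was not always enough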
Target sequence (O14786 whole entry, looked up): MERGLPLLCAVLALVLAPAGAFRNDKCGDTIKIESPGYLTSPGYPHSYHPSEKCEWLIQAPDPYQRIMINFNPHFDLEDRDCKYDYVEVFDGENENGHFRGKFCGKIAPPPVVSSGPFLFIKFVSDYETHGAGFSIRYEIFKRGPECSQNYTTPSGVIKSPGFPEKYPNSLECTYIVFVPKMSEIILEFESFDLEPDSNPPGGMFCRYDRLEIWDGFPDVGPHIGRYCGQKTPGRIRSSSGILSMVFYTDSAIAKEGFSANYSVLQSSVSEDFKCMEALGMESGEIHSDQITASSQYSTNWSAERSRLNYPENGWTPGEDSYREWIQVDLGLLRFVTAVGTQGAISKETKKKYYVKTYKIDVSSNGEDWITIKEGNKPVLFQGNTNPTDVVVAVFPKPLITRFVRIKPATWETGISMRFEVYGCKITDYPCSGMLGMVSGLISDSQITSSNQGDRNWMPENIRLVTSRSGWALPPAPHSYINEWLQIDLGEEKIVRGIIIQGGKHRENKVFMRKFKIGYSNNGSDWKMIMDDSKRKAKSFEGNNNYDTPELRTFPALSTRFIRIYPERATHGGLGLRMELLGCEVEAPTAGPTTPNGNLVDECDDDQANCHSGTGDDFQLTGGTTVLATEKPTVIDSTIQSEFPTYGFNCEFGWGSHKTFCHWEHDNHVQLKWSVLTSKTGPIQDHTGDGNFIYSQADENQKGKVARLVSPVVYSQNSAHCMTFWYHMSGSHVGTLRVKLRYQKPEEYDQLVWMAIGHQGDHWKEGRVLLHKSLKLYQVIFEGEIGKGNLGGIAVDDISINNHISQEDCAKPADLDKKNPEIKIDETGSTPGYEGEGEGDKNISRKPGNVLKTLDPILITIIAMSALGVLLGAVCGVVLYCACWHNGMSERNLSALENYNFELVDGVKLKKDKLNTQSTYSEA
Of the large screens only hits and unclear results are named; the others gave an inactive call.

CCOC(=O)C1=NOC(C(=O)NCc2ccccc2)(C(=O)c2ccc(OC)cc2)C1 (stereo not drawn)	none (no result: CRFR2-BP antag, CRFR2-BP ag, CendR NRP1 mod)
Cc1snc(S(=O)(=O)/C(C#N)=N/Nc2cccc(C(F)(F)F)c2)c1C#N	CendR NRP1 mod 27 (no result: KLK7 zymogen act, DDE Tn6 FP inh, DDE Tn7 FP inh)
O=[N+]([O-])c1ccc(NCc2ccc3c(c2)OCO3)cc1	none
CCN(CC)c1ccc(/C=C(\C#N)C(N)=S)cc1	CRFR2-BP ag 72.1
COc1ccc(Cc2nc(-c3ccc(Cl)cc3)no2)cc1	CRFR2-BP antag 50
COc1ccc([N+](=O)[O-])cc1NCc1ccccc1	CRFR2-BP antag 98
CC(C)c1ccc(CNC(=O)CCc2ccccc2)cc1	none
CCOC(=O)CC[C@H]1CC[C@]2(CCCN(C(=O)c3ccco3)C2)O1	none (no result: CRFR2-BP antag, CRFR2-BP ag, CendR NRP1 mod)
COc1ccc(Cn2c(O)c(/C=N/NC(=O)c3cccnc3)c3ccccc3c2=O)cc1	none
C[C@@H](C(=O)Nc1cccnc1)n1c(=O)[nH]c2ccccc2c1=O	CendR NRP1 mod 35.3
CC(c1ccncc1)C(C)c1ccncc1 (stereo not drawn)	CendR NRP1 mod 23.0
CCCCCCCCN1C(=O)[C@@H](CC(=O)N2CCN(C(=O)C3CC3)CC2)C[C@@]2(C(=O)OC)C1=C[C@H](C(C)(C)C)O[C@@H]2C	none (no result: CRFR2-BP antag, CRFR2-BP ag, CendR NRP1 mod)
Cc1ccccc1NC(=S)Nc1cccc2cnccc12	none
CCC(=O)Nc1cc2c3c(c1)CCC(=O)N3CCC2	CendR NRP1 mod 25.7
CCC(C(=O)Nc1ccccc1N1CCCC1)c1ccccc1Cl (stereo not drawn)	none (no result: CRFR2-BP antag, CRFR2-BP ag, CendR NRP1 mod)
COc1ccc(C(=O)c2sc3nc(C)cc(-c4cccs4)c3c2N)cc1	CRFR2-BP ag 67
CCOC(=O)C(Cc1ccccc1)CP(=O)(OC)[C@@H](C)NC(=O)OCc1ccccc1 (stereo partly drawn)	none (no result: CRFR2-BP antag, CRFR2-BP ag, CendR NRP1 mod)
COC(=O)c1cc2c(c3c4cc(F)ccc4n(S(=O)(=O)c4ccc(C)cc4)c13)C(=O)N(Cc1ccc(N(C)C)cc1)C2	none (no result: CRFR2-BP antag, CRFR2-BP ag, CendR NRP1 mod)
Cn1c(CCN2CCCC2)nc2cc(NC(=O)COc3ccc(Cl)cc3)ccc21	CendR NRP1 mod 19
Cc1c(N)c(C(C)(C)C)cc(C(C)(C)C)c1[N+](=O)[O-]	none
Cc1ccc(O)c(C(=O)c2cc(C#N)c(=O)n(-c3c(C)n(C)n(-c4ccccc4)c3=O)c2)c1	none
CCOc1ccc2nc3cc(N=Nc4ccc(N)nc4N)ccc3c(N)c2c1	CendR NRP1 mod 50 (no result: KLK7 zymogen act, DDE Tn6 FP inh, DDE Tn7 FP inh)
COc1ccc(CC(=O)O/N=C(\N)c2cccc([N+](=O)[O-])c2)cc1	CRFR2-BP antag 67
Cc1c(NS(=O)(=O)c2ccc(Br)cc2)c(=O)n(-c2ccccc2)n1C	none
Cc1ccc([C@H](C)NC(=O)C2=C(N)N(S(=O)(=O)c3ccc(C)cc3)C(C(=O)c3ccccc3)C2c2ccccc2Cl)cc1 (stereo partly drawn)	none (no result: CRFR2-BP antag, KLK7 zymogen act, CRFR2-BP ag, CendR NRP1 mod)
O=S(=O)(c1ccccc1)N1N=C(c2cccs2)CC1c1cccc(O)c1 (stereo not drawn)	none
COc1ccc(C(=O)Cn2nnc(-c3ccccc3NC(=O)C3CC3)n2)cc1	CendR NRP1 mod 33
COc1ccc(C(C(=O)N(C)C2CCCC2)N(Cc2ccc(F)cc2)C(=O)c2cc(C)[nH]n2)cc1OC (stereo not drawn)	none (no result: CRFR2-BP antag, CRFR2-BP ag, CendR NRP1 mod)
O=C(Nc1ccc2ccccc2c1)C1CC2CCC1C2 (stereo not drawn)	none (no result: CRFR2-BP antag, KLK7 zymogen act, CRFR2-BP ag, CendR NRP1 mod)
COc1ccc(/C=N/NC(=O)c2ccc(NC(=O)C3CCCCC3)cc2)cc1O	none
COc1ccc(-n2c(SCc3nc4ccccc4[nH]3)nc3ccccc3c2=O)cc1	none (no result: CRFR2-BP antag, CRFR2-BP ag, CendR NRP1 mod)
Oc1ccc(-c2nc3ncccn3c2Nc2ccc3c(c2)OCO3)cc1	CendR NRP1 mod 24
O=C(Nc1nnc(S(=O)(=O)N2CCCC2)s1)c1cccc([N+](=O)[O-])c1	none (no result: KLK7 zymogen act, DDE Tn6 FP inh, DDE Tn7 FP inh)
O=C(COC(=O)[C@H](Cc1ccccc1)NC(=O)c1ccco1)NCc1ccccc1	CRFR2-BP ag 78.8
COc1ccc(/C=N\NS(=O)(=O)c2ccc(Cl)cc2)cc1COc1ccccc1[N+](=O)[O-]	CendR NRP1 mod 24
Cc1cc(-c2cccs2)c2c(N)c(C(=O)c3ccc4c(c3)OCO4)sc2n1	CRFR2-BP ag 109
Cc1cccc(-n2nc(C)c3c(C(=O)O)cc(-c4cccs4)nc32)c1	none
CCC(NC(=O)C1CCCN(c2ncccn2)C1)c1ccccc1 (stereo not drawn)	none (no result: CRFR2-BP antag, CRFR2-BP ag, CendR NRP1 mod)
C=C1CCN([C@@H](CC(C)C)C(=O)O)S(=O)(=O)c2ccccc21	CendR NRP1 mod 25
CCOc1ccc(CNC(=O)CCC(=O)N2Cc3cccc(OC)c3Oc3ncccc32)cc1	CRFR2-BP antag 52
O=C(/C=C/c1ccccc1)NC1CC2CCC1C2 (stereo not drawn)	none
COc1ccc(C(=O)c2sc3nc(C)cc(-c4cccs4)c3c2N)cc1OC	CRFR2-BP ag 108
COc1ccc(O)c(C(=O)c2cc(C#N)c(=O)n(-c3c(C)n(C)n(-c4ccccc4)c3=O)c2)c1	CRFR2-BP ag 85.7
COc1cccc(/C=C2\C(=O)C(=O)c3ccccc32)c1	CRFR2-BP antag 76
c1ccc(Oc2cccc(OCCCCSc3ncccn3)c2)cc1	CRFR2-BP ag 50.5
CC1CN(S(=O)(=O)c2ccc(C(=O)O)cc2)CC(C)O1 (stereo not drawn)	none
CC(C)C[C@@H]1COc2cc(Br)ccc2S(=O)(=O)N1Cc1cn(Cc2ccc(Br)cc2)nn1	none (no result: CRFR2-BP antag, CRFR2-BP ag, CendR NRP1 mod)
Cc1ccc(NC(=O)CSC2=C(C#N)C(c3ccco3)CC(=O)N2)cc1 (stereo not drawn)	CRFR2-BP antag 109.0
COCCCn1c(N)c(-c2nc3ccccc3n2C)c2nc3ccccc3nc21	CRFR2-BP ag 92
CCn1c(NC)cc(=O)n(C)c1=O	CendR NRP1 mod 21
O=C(CN1C(=O)c2ccccc2C1=O)Nc1cccc(S(=O)(=O)Nc2ccccc2Cl)c1	CendR NRP1 mod 32.9
COc1ccc(C(=O)NNC(=S)NC(=O)C(C)(C)C)cc1	CRFR2-BP ag 127
COc1ccc(C2c3c(-c4ccccc4O)n[nH]c3C(=O)N2Cc2ccco2)cc1 (stereo not drawn)	CRFR2-BP antag 136
NNC(=O)[C@@H]1C[C@@H]1c1ccccc1	none
COC(=O)[C@]12C[C@H](CC(=O)NCCCCc3ccccc3)C(=O)N(CCC3=CCCCC3)C1=C[C@H](C1CCCC1)O[C@@H]2C	none (no result: CRFR2-BP antag, CRFR2-BP ag, CendR NRP1 mod)
CC(C)(C)NC(=O)NC12CC3CC(CC(C3)C1)C2	CendR NRP1 mod 22
CCOC(=O)N1CCN(Cc2nc(CC3CC3)no2)CC1	none
Clc1ccc(-c2nc3ncccn3c2Nc2ccc3c(c2)OCO3)cc1	none

Screens (PubChem BioAssay)
